Laboratory results taken from ChEMBL document CHEMBL1155478, “Novel C-aryl glucoside SGLT2 inhibitors as potential antidiabetic agents: Pyridazinylmethylphenyl glucoside congeners” (Bioorg Med Chem Lett, 2010).

Tests used:
[1] = biological target: T1, Sodium/glucose cotransporter 2 (Homo sapiens, UniProt P31639); assay: Inhibition of human SGLT2 expressed in CHO cells assessed as [14C]alpha-methyl-D-glucopyranoside uptake after 2 hrs by liquid scintillation counting; type: cell-based
T1 sequence (P31639 whole entry): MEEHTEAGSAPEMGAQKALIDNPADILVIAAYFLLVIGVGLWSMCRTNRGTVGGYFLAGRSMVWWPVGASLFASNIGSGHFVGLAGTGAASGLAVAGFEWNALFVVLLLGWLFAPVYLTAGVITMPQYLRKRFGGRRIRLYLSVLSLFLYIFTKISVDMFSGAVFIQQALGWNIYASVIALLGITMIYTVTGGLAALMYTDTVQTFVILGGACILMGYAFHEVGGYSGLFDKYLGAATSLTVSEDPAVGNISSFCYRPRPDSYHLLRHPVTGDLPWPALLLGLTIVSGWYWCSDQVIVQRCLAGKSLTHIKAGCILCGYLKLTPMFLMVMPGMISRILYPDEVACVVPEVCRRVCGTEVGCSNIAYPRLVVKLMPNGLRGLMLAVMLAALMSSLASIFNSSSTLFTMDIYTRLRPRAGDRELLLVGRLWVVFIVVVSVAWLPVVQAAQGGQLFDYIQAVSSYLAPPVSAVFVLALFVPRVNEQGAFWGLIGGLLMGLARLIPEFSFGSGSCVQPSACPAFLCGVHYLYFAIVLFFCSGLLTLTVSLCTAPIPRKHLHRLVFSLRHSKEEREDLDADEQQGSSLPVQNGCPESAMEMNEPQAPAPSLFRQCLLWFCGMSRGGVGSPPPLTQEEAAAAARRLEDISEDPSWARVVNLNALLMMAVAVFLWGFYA
In short: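 CHO cells stably transfected with hSGLT2 (pcDNA3.1(+), G418-selected), seeded at 5 × 10⁴ cells/well and used 1 day later. Cells pre-incubated 10 min at 37 °C in Na⁺-free choline chloride buffer pH 7.4. Then incubated 2 h at 37 °C in NaCl uptake buffer with 1 mM unlabeled AMG plus ¹⁴C-AMG, with inhibitor or DMSO. Washed with 10 mM AMG buffer; radioactivity counted by liquid scintillation.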

[2] = Cmax in Sprague-Dawley rat at 5 mg/kg, po after 0.33 hrs; type: ADME, organism-based; set-up: dose 5 mg/kg, route oral; conditions: in vivo
In short: (§1)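 Male SD rats given a single oral dose of 5 mg/kg. Plasma sampled to obtain Cmax, time to Cmax and elimination half-life after oral dosing. Oral bioavailability (F) determined.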

[3] = Elimination half life in Sprague-Dawley rat at 5 mg/kg, po; type: ADME, organism-based; set-up: dose 5 mg/kg, route oral; conditions: in vivo, read-out: beta t1/2 (converted); in short: as §1
[4] = Oral bioavailability in Sprague-Dawley rat at 5 mg/kg; type: ADME, organism-based; conditions: in vivo; in short: as §1
Rattus norvegicus [5] = assay: Increase of urinary glucose excretion in normal Sprague-Dawley rat at 10 mg/kg, po subsequently dosed orally with 50% aqueous glucose solution measured up to 24 hrs relative to control; type: functional, Urine
Rattus norvegicus [6] = assay: Increase of urinary glucose excretion in normal Sprague-Dawley rat assessed per 200 g of body weight at 10 mg/kg, po subsequently dosed orally with 50% aqueous glucose solution measured up to 24 hrs (RVB = […] mg/200 g of body weight); type: functional, Urine
Rattus norvegicus [7] = assay: Increase of urinary volume in normal Sprague-Dawley rat at 10 mg/kg, po subsequently dosed orally with 50% aqueous glucose solution measured up to 24 hrs relative to control; type: functional, Urine
Rattus norvegicus [8] = assay: Increase of urinary volume in normal Sprague-Dawley rat assessed […] at 10 mg/kg, po subsequently dosed orally with 50% aqueous glucose solution measured up to 24 hrs (RVB = 3.9 +/- 0.23 ml/200 mg body weight)
in vivo = conditions: Sprague-Dawley, rat, po, 5 mg/kg

Row | SMILES | IC50 [1] | half-life [3] | bioavailability [4] | other results
1 | Cc1nnc(Cc2cc([C@@H]3O[C@H](CO)[C@@H](O)[C@H](O)[C@H]3O)ccc2Cl)c2ccccc12 | > 10000 nM |  |  | 
2 | CSc1ccc(Cc2cc([C@@H]3O[C@H](CO)[C@@H](O)[C@H](O)[C@H]3O)ccc2Cl)nn1 |  | 1.94 h | 26.1% | Cmax [2]: 310 ng/mL; fold change (FC) (Rattus norvegicus [5]): 180; Activity (Rattus norvegicus [6]): 344 mg; fold change (FC) (Rattus norvegicus [7]): 1.3; Activity (Rattus norvegicus [8]): 5.07 mL
3 | CC(C)Oc1ccc(Cc2cc([C@@H]3O[C@H](CO)[C@@H](O)[C@H](O)[C@H]3O)ccc2Cl)nn1 | 110 nM |  |  | 
4 | CCOc1ccc(Cc2cc([C@@H]3O[C@H](CO)[C@@H](O)[C@H](O)[C@H]3O)ccc2Cl)cc1 [DAPAGLIFLOZIN] |  | 4 h | 88.4% | Cmax at 0.67 h (in vivo): 2500 ng/mL
5 | COc1cccc(-c2ccc(Cc3cc([C@@H]4O[C@H](CO)[C@@H](O)[C@H](O)[C@H]4O)ccc3Cl)nn2)c1 | 351 nM |  |  | 
